# Source: BindingDB's records for doi:10.1021/jm00031a021 (Tap Pharmaceuticals, 1994)
# Where a SMILES comes first, the peptide text is derived from it. [ ]: non-standard residue; d: D form. The star is where a group is joined. Desaminotyrosyl = O=C(CCc1ccc(O)cc1)*
# Target: T1, Gonadotropin-releasing hormone receptor (Rattus norvegicus, UniProt P30969)
# T1 sequence (P30969 whole entry): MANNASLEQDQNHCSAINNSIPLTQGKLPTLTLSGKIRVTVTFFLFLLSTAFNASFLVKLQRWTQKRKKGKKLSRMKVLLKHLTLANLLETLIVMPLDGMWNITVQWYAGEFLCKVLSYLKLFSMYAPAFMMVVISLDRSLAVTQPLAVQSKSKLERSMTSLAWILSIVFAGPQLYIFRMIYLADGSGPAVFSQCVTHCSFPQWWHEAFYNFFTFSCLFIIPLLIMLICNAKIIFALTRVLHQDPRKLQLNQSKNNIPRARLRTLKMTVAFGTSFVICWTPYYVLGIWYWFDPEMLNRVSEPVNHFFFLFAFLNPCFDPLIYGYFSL
# Test: Inhibition of the in vitro binding of [125I]-labeled leuprolide to the rat pituitary luteinizing hormone releasing hormone (LHRH) receptor.
# How it was run: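 Rat pituitary LHRH receptor binding with 125I-labeled leuprolide as radioligand. pKI is the negative log of the analogue concentration inhibiting 50% of tracer binding. Compounds tested as TFA salts.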
row,Structure (SMILES),Ki
1,CCNC(=O)[C@H]1CCCN1C(=O)[C@H](CCCN=C(N)N)NC(=O)[C@H](CC(C)C)NC(=O)[C@@H](CCCCNC(=O)c1cccnc1)NC(=O)[C@H](Cc1ccc(O)cc1)N(C)C(=O)[C@H](CO)NC(=O)[C@H](Cc1c[nH]c2ccccc12)NC(=O)CCc1ccc(Cl)cc1,0.02 nM
2,CCNC(=O)[C@H]1CCCN1C(=O)[C@H](CCCN=C(N)N)NC(=O)[C@H](CC(C)C)NC(=O)[C@@H](CCCCNC(=O)c1cccnc1)NC(=O)[C@H](Cc1ccc(O)cc1)N(C)C(=O)[C@H](CO)NC(=O)[C@H](Cc1c[nH]c2ccccc12)NC(=O)CCc1ccc(F)cc1F,0.02 nM
3,CCNC(=O)[C@H]1CCCN1C(=O)[C@H](CCCN=C(N)N)NC(=O)[C@H](CC(C)C)NC(=O)[C@@H](Cc1c[nH]c2ccccc12)NC(=O)[C@H](Cc1ccc(O)cc1)NC(=O)[C@H](CO)NC(=O)[C@@H]1CCCN1C(=O)CCc1ccc(F)cc1,0.012 nM
4,CCNC(=O)[C@H]1CCCN1C(=O)[C@H](CCCCNC(C)C)NC(=O)[C@H](CC(C)C)NC(=O)[C@@H](CCCCNC(=O)c1cccnc1)NC(=O)[C@H](Cc1ccc(O)cc1)N(C)C(=O)[C@H](CO)NC(=O)[C@H](Cc1cccc2ccccc12)NC(=O)CCc1ccc(F)cc1,0.002 nM
5,CC(C)C[C@H](NC(=O)[C@@H](CCCCNC(=O)c1cccnc1)NC(=O)[C@H](Cc1ccc(O)cc1)N(C)C(=O)[C@H](CO)NC(=O)[C@H](Cc1cccc2ccccc12)NC(=O)CCc1ccc(F)cc1)C(=O)N[C@@H](CCCCNC(C)C)C(=O)N1CCC[C@@H]1C(N)=O,0.016 nM
6,CCNC(=O)[C@@H]1CCCN1C(=O)[C@H](CCCN=C(N)N)NC(=O)[C@H](CC(C)C)NC(=O)[C@@H](Cc1c[nH]c2ccccc12)NC(=O)[C@H](Cc1ccc(O)cc1)NC(=O)[C@H](CO)NC(=O)[C@H](Cc1c[nH]c2ccccc12)NC(=O)CCc1ccc(O)cc1 (Desaminotyrosyl-WSY[dW]LRP-NHEt),0.085 nM
7,CCNC(=O)[C@H]1CCCN1C(=O)[C@H](CCCN=C(N)N)NC(=O)[C@H](CC(C)C)NC(=O)[C@@H](CCCCNC(=O)c1cccnc1)NC(=O)[C@H](Cc1ccc(O)cc1)NC(=O)[C@H](CO)NC(=O)C(Cc1c[nH]c2ccccc12)NC(=O)CCc1ccc(F)cc1 (stereo partly drawn),0.347 nM
8,CCNC(=O)[C@H]1CCCN1C(=O)[C@H](CCCN=C(N)N)NC(=O)[C@H](CC(C)C)NC(=O)[C@@H](Cc1c[nH]c2ccccc12)NC(=O)[C@H](Cc1ccc(O)cc1)N(C)C(=O)[C@H](CO)NC(=O)[C@H](Cc1c[nH]c2ccccc12)NC(=O)CCc1ccc(F)cc1F,0.039 nM
9,CCNC(=O)[C@H]1CCCN1C(=O)[C@H](CCCN=C(N)N)NC(=O)[C@H](CC(C)C)NC(=O)[C@@H](Cc1c[nH]c2ccccc12)NC(=O)[C@H](Cc1ccc(O)cc1)NC(=O)[C@@H]1CC(O)CN1C(=O)[C@H](Cc1c[nH]c2ccccc12)NC(=O)CCc1ccc(F)cc1 (stereo partly drawn),1.29 nM
10,CCNC(=O)[C@H]1CCCN1C(=O)[C@H](CCCN=C(N)N)NC(=O)[C@H](CC(C)C)NC(=O)[C@@H](Cc1c[nH]c2ccccc12)NC(=O)[C@H](Cc1ccc(O)cc1)NC(=O)[C@H](CO)NC(=O)[C@H](Cc1cccc2ccccc12)NC(=O)CCc1ccc(F)cc1,0.017 nM
11,CCNC(=O)[C@H]1CCCN1C(=O)[C@H](CCCN=C(N)N)NC(=O)[C@H](CC(C)C)NC(=O)[C@@H](Cc1c[nH]c2ccccc12)NC(=O)[C@H](Cc1ccc(O)cc1)NC(=O)[C@H](CO)NC(=O)C(Cc1cccc2ccccc12)NC(=O)CCc1ccc(F)cc1 (stereo partly drawn),0.017 nM
12,CCNC(=O)[C@H]1CCCN1C(=O)[C@H](CCCN=C(N)N)NC(=O)[C@H](CC(C)C)NC(=O)[C@@H](CCCCNC(=O)c1cccnc1)NC(=O)[C@H](Cc1ccc(O)cc1)N(C)C(=O)[C@H](CO)NC(=O)[C@H](Cc1c[nH]c2ccccc12)NC(=O)CCc1cccc(F)c1,0.026 nM
13,CCNC(=O)[C@H]1CCCN1C(=O)[C@H](CCCN=C(N)N)NC(=O)[C@H](CC(C)C)NC(=O)[C@@H](CCCCNC(=O)c1cccnc1)NC(=O)[C@H](Cc1ccc(O)cc1)N(C)C(=O)[C@H](CO)NC(=O)[C@H](Cc1c[nH]c2ccccc12)NC(=O)CCc1ccc(F)cc1,0.017 nM
